The source of these data is PubChem BioAssay.

A word on the viability: it is a read-out of living cells in per cent, often relative to untreated cells. The term inhibition denotes the drop in the measured response relative to a control, in per cent.

The nature of assay [1]: Her2 expression decrease, cell viability multiplex – SKBR3 breast tumor cells, AlphaScreen, ATP viability, primary screen (AID 461;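 active means Her2 level under about 52% in both replicate screens, with viability over 70% of control, limit read from the data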;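 on Her2 level: lower value means less Her2 protein in the cells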;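 on viability: percent of carrier control wells set as 100% viability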). The following applies: SKBR3 Her2 protein level, 18-24 h, measured here: SKBR3 viability, ATP luminescence, at 10 µM. Background: Alpha assays give light when donor and acceptor beads are brought close together.
Assay [2] deals with Receptor tyrosine-protein kinase erbB-2 (Homo sapiens) (UniProt P04626). The assay is described as above. Conditions: 18-24 h, at 10 µM, stronger effect = lower value.
Assay [3] is described as follows: reduced viability of SK-BR-3 breast cancer cells – cell-based, 24 h, human, pilot screen (AID 572;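 active means viability at or below 10% of carrier control in both of two separate runs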;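 further: compound exposure lasted between 18 and 24 h rather than exactly 24 h; 100% = carrier-treated control wells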). The following applies: SK-BR-3 viability, CellTiter-Glo luminescence, at 10 µM, stronger effect = lower value.
Assay [4] in a line: HUVEC growth inhibition – cell-based, human, primary screen (AID 575;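 active means viability at or below 30% in both replicate assays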;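 further: 100% = median of untreated cell wells with 0.1% DMSO on each plate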). Conditions: HUVEC proliferation, CellTiter-Glo luminescence, 72 h; at 10 µM; stronger effect = lower value. The method, boiled down: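 material = primary HUVEC, no more than 12 passages | input = 1250 cells per well | controls = vehicle and MePR control wells | measured by = CTG luminescence | times = 72 h compound incubation | format = collagen-coated 384-well format | read-out = % viability vs DMSO wells | doses = single 10 µM dose, 0.1% DMSO, from 5x medium stock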
In general terms: ATP-based viability assays read luminescence as a measure of living cells.

Assay [5] can be described thus: H69AR cell proliferation blockers – human, duplicate replicates, primary screen (AID 580).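 Further: 100% = mean luminescence of untreated wells and 0% = no signal.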 The following applies: H69AR lung tumor cells viability, ATP luminescence, 72 h; at 10 µM; stronger effect = lower value.
Assay [6] is described as follows: MRP1 drug-resistance reversers in H69AR cells – cell-based, doxorubicin co-treatment, pilot screen (AID 601;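 active means viability loss from added drug above about 55%, and viability with drug at most 40%, in both replicates, limit read from the data, passing the limit was not always enough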). Conditions: CellTiter-Glo, 72 h, at 10 µM; for differential viability (reversal): stronger effect = higher value.
Assay [7] can be described thus: yeast transport mutant growth inhibition pilot in 384-well plates, post-Golgi transport modulator project (AID 636; in the data active means inhibition above about 31%). The following applies: absorbance 615 nm, about 18 h, stronger effect = higher value.
A short description of assay [8]: growth suppression of yeast trafficking mutant, preliminary HTS, modulators of trafficking downstream of Golgi apparatus project, 1536-format plate, OD 615 nm (AID 637; in the data active means inhibition above about 30%). The following applies: yeast transport mutant growth, absorbance 615 nm, 18 h; stronger effect = higher value.
Setting [9] is: H69AR cells + 2 uM doxorubicin, measured here: viability with 2 uM doxorubicin, stronger effect = lower value.
The mark [10] stands for this setting: H69AR cells, compound alone cytotoxicity.

Each structure is given as a SMILES string. Activity calls are given as the source filed them.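 How the source made its calls, unless noted: active means viability at or under a set limit in both replicates, limit being median viability minus 3 SD (cut at about 48% in these data, passing the limit was not always enough); inconclusive means at or under the limit in just one replicate; inactive means at or above the limit in both replicates.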

Chain of Receptor tyrosine-protein kinase erbB-2 (Homo sapiens) (P04626 whole entry, looked up): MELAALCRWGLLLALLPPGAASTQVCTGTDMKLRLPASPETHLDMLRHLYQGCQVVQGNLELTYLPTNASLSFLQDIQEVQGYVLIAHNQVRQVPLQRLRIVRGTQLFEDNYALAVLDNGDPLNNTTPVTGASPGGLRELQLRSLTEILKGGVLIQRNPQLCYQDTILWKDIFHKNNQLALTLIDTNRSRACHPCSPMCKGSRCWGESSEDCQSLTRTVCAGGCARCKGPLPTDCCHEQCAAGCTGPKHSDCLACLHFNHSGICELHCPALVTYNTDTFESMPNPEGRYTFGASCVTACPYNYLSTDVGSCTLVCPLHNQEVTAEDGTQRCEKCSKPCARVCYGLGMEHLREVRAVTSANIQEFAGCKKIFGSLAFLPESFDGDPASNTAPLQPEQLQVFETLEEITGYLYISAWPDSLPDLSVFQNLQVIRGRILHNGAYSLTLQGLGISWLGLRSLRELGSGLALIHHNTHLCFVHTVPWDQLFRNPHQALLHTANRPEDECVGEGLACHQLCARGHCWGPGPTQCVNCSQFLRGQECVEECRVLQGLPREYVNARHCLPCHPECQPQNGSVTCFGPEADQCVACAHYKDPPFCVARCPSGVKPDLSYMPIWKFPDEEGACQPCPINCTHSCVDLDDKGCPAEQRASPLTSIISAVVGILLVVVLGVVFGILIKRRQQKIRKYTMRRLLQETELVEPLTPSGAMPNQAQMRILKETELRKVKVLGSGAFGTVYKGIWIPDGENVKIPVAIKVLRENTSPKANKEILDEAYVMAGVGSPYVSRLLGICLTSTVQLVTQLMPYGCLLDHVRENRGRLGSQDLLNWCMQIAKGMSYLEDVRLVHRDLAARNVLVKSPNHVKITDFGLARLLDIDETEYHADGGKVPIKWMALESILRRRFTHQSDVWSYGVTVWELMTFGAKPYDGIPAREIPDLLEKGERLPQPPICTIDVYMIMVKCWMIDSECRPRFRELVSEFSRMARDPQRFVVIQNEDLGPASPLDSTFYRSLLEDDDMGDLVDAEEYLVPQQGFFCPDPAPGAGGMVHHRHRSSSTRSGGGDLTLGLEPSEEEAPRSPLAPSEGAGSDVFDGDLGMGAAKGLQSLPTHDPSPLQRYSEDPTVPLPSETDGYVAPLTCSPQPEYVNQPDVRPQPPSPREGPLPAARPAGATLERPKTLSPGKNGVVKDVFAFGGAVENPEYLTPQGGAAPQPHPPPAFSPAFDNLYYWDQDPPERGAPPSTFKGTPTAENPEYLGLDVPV

`O=C(O)C1CC=CCC1C(=O)Nc1ccc(S(=O)(=O)N2CCCc3ccccc32)cc1` (stereo not given): the viability was 85.5% in assay [1]; 85.5% (inactive) in assay [3]; 64.4% (inactive) in assay [4]; 98.7% (inactive) in assay [5]; 94.1% in assay [6] (setting [9]); 98.7% in assay [6] (setting [10]). The Her2 level in assay [2] is 88% (inactive). For the same compound, the differential viability (reversal) in assay [6] (H69AR cells + 2 uM doxorubicin) is 4.55% (inactive). Moreover, the figures for the inhibition in assay [7] and in assay [8] were -3.73% (inactive) and 0% (inactive), respectively.

As to `Cc1sc(NC(=O)CSc2nc(N)n(CC(=O)c3ccccc3)n2)c(C#N)c1C`, the viability in assay [1] is 103%; in assay [3], 103% (inactive); in assay [4], 103% (inactive); in assay [5], 90.4% (inactive); in assay [6] (setting [9]) it was 91.2%; in assay [6] (setting [10]) it was 90.4%. In addition, the Her2 level in assay [2] is 106% (inactive). Also, in assay [6] (H69AR cells + 2 uM doxorubicin), the differential viability (reversal) is -0.79% (inactive). For the same compound, the inhibition is -3.65% (inactive) in assay [7] and -6.83% (inactive) in assay [8].

Turning to `CCOC(=O)C1CCN(C(=O)COc2ccc(Cl)cc2Cl)CC1`, the viability in assay [1] is 109%; in assay [3], 109% (inactive); in assay [4], 101% (inactive); in assay [5] it was 96.2% (inactive); in assay [6] (setting [9]), 86.1%; in assay [6] (setting [10]), 96.2%. The Her2 level in assay [2] was 98% (inactive). Further, the differential viability (reversal) in assay [6] (H69AR cells + 2 uM doxorubicin) was 10.2% (inactive). The inhibition in assay [7] is -3.64% (inactive); in assay [8], -6.35% (inactive).

With `CS(=O)(=O)Nc1ccc(S(=O)(=O)Nc2nccs2)cc1`, the viability in assay [1] was 97%; in assay [3] it was 97% (inactive); in assay [4], 116% (inactive); in assay [5], 95.9% (inactive); in assay [6] (setting [9]), 92.2%; in assay [6] (setting [10]) it was 95.9%. The Her2 level in assay [2] was 90% (inactive). Further, the differential viability (reversal) in assay [6] (H69AR cells + 2 uM doxorubicin) was 3.66% (inactive). Further, the values for the inhibition in assay [7] and in assay [8] were -2.93% (inactive) and 1.31% (inactive), respectively.

On to `COc1ccc(N2CCN(CCCNC(=O)C3(S(=O)(=O)c4ccc(Cl)cc4)CC3)CC2)cc1`, for which the viability is 87.5% in assay [1]; 87.5% (inactive) in assay [3]; 87.2% (inactive) in assay [4]; 83.1% (inactive) in assay [5]; 96.1% in assay [6] (setting [9]); 83.1% in assay [6] (setting [10]). The Her2 level in assay [2] was 96.5% (inactive). Further, in assay [6] (H69AR cells + 2 uM doxorubicin), the differential viability (reversal) is -13.1% (inactive). For the same compound, the inhibition in assay [7] is -0.65% (inactive); in assay [8] it was -2.54% (inactive).

As to `CCOC(=O)N1CCN(C(=O)c2n[nH]c(=O)c3ccccc23)CC1`, the viability in assay [1] is 85%; in assay [3], 85% (inactive); in assay [4], 95.1% (inactive); in assay [5], 91.6% (inactive); in assay [6] (setting [9]), 89.8%; in assay [6] (setting [10]), 91.6%. Besides, the Her2 level in assay [2] was 101% (inactive). The differential viability (reversal) in assay [6] (H69AR cells + 2 uM doxorubicin) is 1.86% (inactive). The inhibition in assay [7] was -1.6% (inactive); in assay [8], 19% (inactive).

As to `Cc1ccc(NC(=O)C2CCCN2S(=O)(=O)c2cccc3cccnc23)cc1F` (stereo not given), the viability in assay [1] is 98%; in assay [3] it was 98% (inactive); in assay [4], 102% (inactive); in assay [5], 93.7% (inactive); in assay [6] (setting [9]) it was 100%; in assay [6] (setting [10]) it was 93.7%. For the same compound, the Her2 level in assay [2] was 97.5% (inactive). Moreover, the differential viability (reversal) in assay [6] (H69AR cells + 2 uM doxorubicin) was -6.31% (inactive). The inhibition in assay [7] is -4% (inactive); in assay [8], 3.93% (inactive).

For the compound `Cn1c(CCCNC(=O)c2ccccc2)nc2ccccc21`, the viability in assay [1] is 112%; in assay [3] it was 112% (inactive); in assay [4], 103% (inactive); in assay [5], 100% (inactive); in assay [6] (setting [9]), 81.7%; in assay [6] (setting [10]) it was 100%. Further, the Her2 level in assay [2] was 83% (inactive). Moreover, the differential viability (reversal) in assay [6] (H69AR cells + 2 uM doxorubicin) is 18.6% (inactive). The figures for the inhibition in assay [7] and in assay [8] were -8.65% (inactive) and -1.83% (inactive), respectively.

With `CCC(=O)OCCn1c(=O)c2cc3c(=O)n(CCOC(=O)CC)c(=O)c3cc2c1=O`, the viability in assay [1] is 99%; in assay [3] it was 99% (inactive); in assay [4], 98.3% (inactive); in assay [5] it was 87.2% (inactive); in assay [6] (setting [9]), 91.1%; in assay [6] (setting [10]), 87.2%. Moreover, the Her2 level in assay [2] was 135% (inactive). In assay [6] (H69AR cells + 2 uM doxorubicin), the differential viability (reversal) is -3.94% (inactive). Also, the inhibition in assay [7] was 4.55% (inactive); in assay [8], -4.83% (inactive).

In the case of `CCOC(=O)Cc1csc(NC(=O)CN(C)S(=O)(=O)c2ccc3c(c2)CCC(=O)N3)n1`, the viability was 108% in assay [1]; 108% (inactive) in assay [3]; 97.5% (inactive) in assay [4]; 100% (inactive) in assay [5]; 93.7% in assay [6] (setting [9]); 100% in assay [6] (setting [10]). In assay [2], the Her2 level was 109% (inactive). In assay [6] (H69AR cells + 2 uM doxorubicin), the differential viability (reversal) is 6.38% (inactive). In addition, the inhibition in assay [7] was -4% (inactive); in assay [8], 0.82% (inactive).

On to `O=C(Cn1cnc2c(cnn2-c2ccc(F)cc2)c1=O)N1CCCc2ccccc21`, for which the viability in assay [1] is 112%; in assay [3], 112% (inactive); in assay [4], 85.6% (inactive); in assay [5] it was 94.4% (inactive); in assay [6] (setting [9]), 102%; in assay [6] (setting [10]), 94.4%. For the same compound, the Her2 level in assay [2] is 86.5% (inactive). Besides, the differential viability (reversal) in assay [6] (H69AR cells + 2 uM doxorubicin) is -7.36% (inactive). In addition, the inhibition in assay [7] was -4.67% (inactive); in assay [8] it was -2.79% (inactive).

With `CCOC(=O)c1c(NC(=O)c2cccs2)sc2c1CCN(C(=O)OCC)C2`, the viability was 174% in assay [1]; 174% (inactive) in assay [3]; 6.86% (active) in assay [4]; 23.3% (active) in assay [5]; 25.5% in assay [6] (setting [9]); 23.3% in assay [6] (setting [10]). Moreover, in assay [2], the Her2 level is 13% (active). For the same compound, the differential viability (reversal) in assay [6] (H69AR cells + 2 uM doxorubicin) was -2.25% (inactive). Further, the inhibition is 0.39% (inactive) in assay [7] and -1.8% (inactive) in assay [8].

Turning to `CCC(c1nnc(SCC(=O)NCC2CCCO2)n1Cc1ccccc1)N(C)C` (stereo not given), the viability in assay [1] is 98.5%; in assay [3] it was 98.5% (inactive); in assay [4] it was 96.8% (inactive); in assay [5], 89.2% (inactive); in assay [6] (setting [9]), 83.3%; in assay [6] (setting [10]), 89.2%. Also, the Her2 level in assay [2] was 98% (inactive). Moreover, the differential viability (reversal) in assay [6] (H69AR cells + 2 uM doxorubicin) is 5.86% (inactive). Further, the inhibition in assay [7] is -7.47% (inactive); in assay [8], -1.61% (inactive).

Turning to `CS(=O)(=O)N(Cc1nc2sc3c(c2c(=O)[nH]1)CCCC3)C1CCCCC1`, the viability in assay [1] was 91%; in assay [3] it was 91% (inactive); in assay [4] it was 77.9% (inactive); in assay [5], 84% (inactive); in assay [6] (setting [9]), 82.7%; in assay [6] (setting [10]), 84%. The Her2 level in assay [2] is 112% (inactive). Moreover, the differential viability (reversal) in assay [6] (H69AR cells + 2 uM doxorubicin) is 1.24% (inactive). Besides, the inhibition in assay [7] is -4.8% (inactive); in assay [8], -0.49% (inactive).

Take `Cc1ccc(S(=O)(=O)NCC2CCC(C(=O)NCCCN3CCOCC3)CC2)cc1` (stereo not given): the viability in assay [1] was 89.5%; in assay [3] it was 89.5% (inactive); in assay [4], 92.7% (inactive); in assay [5], 88.6% (inactive); in assay [6] (setting [9]), 96.6%; in assay [6] (setting [10]), 88.6%. Further, the Her2 level in assay [2] was 93% (inactive). Also, in assay [6] (H69AR cells + 2 uM doxorubicin), the differential viability (reversal) is -8.07% (inactive). In addition, the values for the inhibition in assay [7] and in assay [8] were -0.53% (inactive) and 24.9% (inactive), respectively.
